From ChEMBL document CHEMBL2177013, “Synthesis and biological evaluation of tylophorine-derived dibenzoquinolines as orally active agents: exploration of the role of tylophorine e ring on biological activity” (J Med Chem, 2012)
pEC50: −log10 of the molar value. Activity calls are given as the source filed them. The rule behind the calls is not given here.

How the values were obtained:
RAW264.7 [1] = assay: Reduction in LPS/INFgamma-induced COX2 protein expression in mouse RAW264.7 cells incubated for 20 hrs by Western blotting; assay type: functional, cell-based
Summary of the method: (§1)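 LPS/IFNγ-stimulated RAW264.7 cells treated with compound for 20 h. iNOS, COX-2 and GAPDH detected by Western blot; representative of at least three independent experiments.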

NCI-H460 [2] = assay: Growth inhibition of human NCI-H460 cells; assay type: functional
Summary of the method: (§2)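 Cells seeded per well: NUGC-3 4500, HONE-1 6000, MCF-7 6500, NCI-H460 2500, HepG2 10000, A549 5000; A549 grown in RPMI 1640 with 2 g/L NaHCO₃, 2 mM L-glutamine and 10% FBS. GI₅₀ = concentration giving 50% growth inhibition, mean of at least three experiments each in duplicate. Paclitaxel served as positive control.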

[3] = Growth inhibition of human HONE1 cells; assay type: functional; summary of the method: as §2
A549 [4] = assay: Growth inhibition of human A549 cells; assay type: functional; summary of the method: as §2
NCI-H460 [5] = assay: Down regulation of cyclin A2 expression in human NCI-H460 cells incubated for 24 hrs by Western blotting; assay type: functional, cell-based
[6] = Cytotoxicity against mouse RAW264.7 cells; assay type: cell-based
Summary of the method: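 RAW264.7 cells stimulated with LPS/IFNγ and compound-treated in parallel with the NO assay; CC50 taken as concentration giving 50% inhibition of cell growth. Mean of at least three experiments, each in duplicate.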

MCF7 [7] = assay: Induction of c-Jun protein accumulation in human MCF7 cells incubated for 24 hrs by Western blotting; assay type: functional, cell-based
MCF7 [8] = assay: Growth inhibition of human MCF7 cells; assay type: functional; summary of the method: as §2
NCI-H460 [9] = assay: Induction of c-Jun protein accumulation in human NCI-H460 cells incubated for 24 hrs by Western blotting; assay type: functional, cell-based
NUGC-3 = assay: Growth inhibition of human NUGC3 cells; assay type: functional; summary of the method: as §2
MCF7 [10] = assay: Down regulation of cyclin A2 expression in human MCF7 cells incubated for 24 hrs by Western blotting; assay type: functional, cell-based
[11] = tested on: Transmissible gastroenteritis virus; assay: Antiviral activity against Transmissible gastroenteritis virus infected in ST cells assessed as reduction in N-protein expression pre-treated before virus infection measured 16 hrs post virus infection by Western blotting; assay type: functional, organism-based
Summary of the method: (§3)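 ST cells pretreated with compound, then infected with TGEV. Western blot for nucleocapsid (N) protein, caspase 3 (cleavage of procaspase 3) and GAPDH at 16 hpi. Representative of at least three independent experiments.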

RAW264.7 [12] = assay: Antiinflammatory activity in mouse RAW264.7 cells assessed as inhibition of LPS-induced nitric oxide production incubated for 18 hrs by nitrate/nitrite assay; assay type: functional, cell-based; details: RAW264.7, 18 h
Summary of the method: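 RAW264.7 seeded 65000 cells/well, cultured 24 h, then medium replaced with complete medium containing IFNγ (20 ng/mL)/LPS (5 μg/mL) plus compound at various concentrations for 18 h; nitric oxide measured by Nitrate/Nitrite kit. EC50 as mean of at least three experiments, each in duplicate.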

[13] = tested on: Transmissible gastroenteritis virus; assay: Antiviral activity against Transmissible gastroenteritis virus infected in ST cells pre-treated 2 hrs before virus infection measured 6 hrs post virus infection by immunofluorescent assay; assay type: functional, organism-based; details: Alphacoronavirus 1, ST
Summary of the method: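 ST cells, with or without 2 h compound pretreatment (10 concentrations), infected with TGEV at MOI 10. Immunofluorescence with anti-spike and anti-nucleocapsid antibodies at 6 hpi. EC50 from dose–response curves, mean of at least three experiments, each in duplicate.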

A549 [14] = assay: Down regulation of cyclin A2 expression in human A549 cells incubated for 24 hrs by Western blotting; assay type: functional, cell-based
[15] = tested on: Transmissible gastroenteritis virus; assay: Antiviral activity against Transmissible gastroenteritis virus infected in ST cells assessed as reduction in caspase-3 activation pre-treated before virus infection measured 16 hrs post virus infection by Western blotting; assay type: functional, organism-based; summary of the method: as §3
HepG2 = assay: Growth inhibition of human HepG2 cells; assay type: functional; summary of the method: as §2
A549 [16] = assay: Induction of c-Jun protein accumulation in human A549 cells incubated for 24 hrs by Western blotting; assay type: functional, cell-based
RAW264.7 [17] = assay: Reduction in LPS/INFgamma-induced iNOS protein expression in mouse RAW264.7 cells incubated for 20 hrs by Western blotting; assay type: functional, cell-based; summary of the method: as §1

Row | Structure (SMILES) | Activity (RAW264.7 [1]) | GI50 (NCI-H460 [2]) | GI50 [3] | GI50 (A549 [4]) | Activity (NCI-H460 [5]) | CC50 [6] | Activity (MCF7 [7]) | GI50 (MCF7 [8]) | Activity (NCI-H460 [9]) | GI50 (NUGC-3) | Activity (MCF7 [10]) | Activity [11] | pEC50 (RAW264.7 [12]) | pEC50 [13] | Activity (A549 [14]) | Activity [15] | GI50 (HepG2) | Activity (A549 [16]) | Activity (RAW264.7 [17])
1 | CCN1Cc2c(c3cc(OC)c(OC)cc3c3cc(OC)c(OC)cc23)C(O)C1 (stereo not drawn) | Active | 170 nM | 440 nM | 190 nM | Active | > 2000 nM | Active | 160 nM | Active | 150 nM | Active | Active | 6.42 | 6.47 | Active | Active | 360 nM | Active | Active
2 | COc1cc2c3c(c4cc(OC)c(OC)cc4c2cc1OC)CN(CCCNC(=O)OC(C)(C)C)CC3 | – | 2890 nM | 4520 nM | 3550 nM | – | – | – | 3350 nM | – | 3400 nM | – | – | – | 5.99 | – | – | 4150 nM | – | –
3 | CCN1CCc2c(c3cc(OC)ccc3c3cc(OC)c(OC)cc23)C1 | – | 3390 nM | 4870 nM | 4380 nM | – | – | – | 3120 nM | – | 3480 nM | – | – | – | 4.85 | – | – | 4010 nM | – | –
4 | CCC(C)N1CCc2c(c3cc(OC)c(OC)cc3c3cc(OC)c(OC)cc23)C1 (stereo not drawn) | – | 450 nM | 1150 nM | 530 nM | – | – | – | 400 nM | – | 440 nM | – | – | – | 6.14 | – | – | 510 nM | – | –
5 | CCCN1CCc2c(c3cc(OC)ccc3c3cc(OC)c(OC)cc23)C1 | – | 3820 nM | 5560 nM | 4640 nM | – | – | – | 3750 nM | – | 4630 nM | – | – | – | 5.05 | – | – | 4480 nM | – | –
6 | CCCN1Cc2c(c3cc(OC)c(OC)cc3c3cc(OC)c(OC)cc23)C(O)C1 (stereo not drawn) | – | 1080 nM | 1740 nM | 1190 nM | – | > 4000 nM | – | 1020 nM | – | 730 nM | – | – | 5.66 | 6.17 | – | – | 1680 nM | – | –
7 | CCN1CCc2c(c3cc(OC)c(OC)cc3c3c(OC)c(OC)c(OC)cc23)C1 | – | 870 nM | 1990 nM | 1410 nM | – | – | – | 1180 nM | – | 1700 nM | – | – | – | 5.94 | – | – | 2500 nM | – | –
